ChEMBL document CHEMBL2413022, “3-Aryl-4-acyloxyethoxyfuran-2(5H)-ones as inhibitors of tyrosyl-tRNA synthetase: synthesis, molecular docking and antibacterial evaluation” (Bioorg Med Chem, 2013)
Converted amounts (≈) assume the structure as drawn.

What was measured:
Staphylococcus aureus = experiment: Antibacterial activity against Staphylococcus aureus ATCC 25923 by MTT assay; type: functional
Method in brief: (§1)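 LB medium; inoculum about 10⁵ cfu/mL added to serially diluted compound (medium-only blank) and incubated at 37 °C. Then MTT in PBS (3 mg/mL) added, 4–5 h at room temperature. Medium removed, dye extracted 8–10 h in 10% SDS with 5% isopropanol and HCl. Read OD 570 nm, control OD kept at 1.0–2.0; MIC50 taken from absorbance.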

Escherichia coli = experiment: Antibacterial activity against Escherichia coli ATCC 35218 by MTT assay; type: functional; method in brief: as §1
Candida albicans = experiment: Antifungal activity against Candida albicans ATCC 10231 by MTT assay; type: functional
Method in brief: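 LB medium; inoculum about 10⁵ cfu/mL with serially diluted compound (medium-only blank), incubated at 28 °C. MTT in PBS (3 mg/mL) added, 4–5 h at room temperature. Dye extracted 8–10 h in 10% SDS with 5% isopropanol and HCl. OD read at 570 nm, control OD 1.0–2.0; MIC50 from absorbance.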

[1] = Inhibition of Staphylococcus aureus tyrosyl-tRNA synthetase expressed in Escherichia coli using L-[ring-3,5-3H] tyrosine as substrate preincubated for 10 mins by liquid scintillation counting analysis
Method in brief: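 Enzyme purified to about 98% (SDS–PAGE). Aminoacylation at 37 °C, final 100 mM Tris/Cl pH 7.9, 50 mM KCl. TyrRS (0.2 nM) preincubated with a range of inhibitor concentrations for 10 min at room temperature, then pre-warmed mixture added. Aliquots quenched in ice-cold 7% TCA at set intervals, filtered, counted by liquid scintillation.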

Pseudomonas aeruginosa = experiment: Antibacterial activity against Pseudomonas aeruginosa ATCC 27853 by MTT assay; type: functional; method in brief: as §1

Row | SMILES | MIC50 (Staphylococcus aureus) | MIC50 (Escherichia coli) | MIC50 (Candida albicans) | IC50 [1] | MIC50 (Pseudomonas aeruginosa)
1 | O=C1OCC(OCCOC(=O)c2ccc3ccccc3c2)=C1c1ccccc1 | 21.9 µg/mL (≈ 58.5 µM) | > 100 µg/mL | > 100 µg/mL | 17.7 µM | 18.1 µg/mL (≈ 48.3 µM)
2 | O=C1OCC(OCCOC(=O)c2ccc3cc(O)ccc3c2)=C1c1ccccc1 | 16.1 µg/mL (≈ 41.2 µM) | > 100 µg/mL | > 100 µg/mL | 16.8 µM | 15.8 µg/mL (≈ 40.5 µM)
3 | Cc1ccccc1C(=O)OCCOC1=C(c2ccccc2)C(=O)OC1 | > 100 µg/mL | 19.3 µg/mL (≈ 57 µM) | > 100 µg/mL | > 100 µM | 90.2 µg/mL (≈ 267 µM)
4 | O=C1OCC(OCCOC(=O)c2ccccc2Cl)=C1c1ccccc1 | 72.9 µg/mL (≈ 203 µM) | 17.9 µg/mL (≈ 49.9 µM) | > 100 µg/mL | 56.8 µM | 52.7 µg/mL (≈ 147 µM)
5 | O=C1OCC(OCCOC(=O)c2ccccc2[N+](=O)[O-])=C1c1ccccc1 | 24.3 µg/mL (≈ 65.8 µM) | 17.5 µg/mL (≈ 47.4 µM) | > 100 µg/mL | 18.2 µM | 35.5 µg/mL (≈ 96.1 µM)
6 | O=C1OCC(OCCOC(=O)c2ccccc2O)=C1c1ccccc1 | 24.9 µg/mL (≈ 73.2 µM) | 15.7 µg/mL (≈ 46.1 µM) | > 100 µg/mL | 41.4 µM | 47.8 µg/mL (≈ 140 µM)
7 | COc1ccccc1C(=O)OCCOC1=C(c2ccccc2)C(=O)OC1 | > 100 µg/mL | > 100 µg/mL | > 100 µg/mL | 64.7 µM | 73.6 µg/mL (≈ 208 µM)
8 | O=C1OCC(OCCOC(=O)c2cccc([N+](=O)[O-])c2)=C1c1ccccc1 | > 100 µg/mL | 9.4 µg/mL (≈ 25.5 µM) | > 100 µg/mL | > 100 µM | > 100 µg/mL
9 | Cc1cccc(C(=O)OCCOC2=C(c3ccccc3)C(=O)OC2)c1 | 15.8 µg/mL (≈ 46.7 µM) | > 100 µg/mL | > 100 µg/mL | 8.1 µM | 16.7 µg/mL (≈ 49.4 µM)
10 | O=C1OCC(OCCOC(=O)c2cccc(C(F)(F)F)c2)=C1c1ccccc1 | 17.5 µg/mL (≈ 44.6 µM) | 23.3 µg/mL (≈ 59.4 µM) | > 100 µg/mL | 4.3 µM | 2.4 µg/mL (≈ 6.12 µM)
11 | O=C1OCC(OCCOC(=O)c2ccc([N+](=O)[O-])cc2)=C1c1ccccc1 | 24.5 µg/mL (≈ 66.3 µM) | 5 µg/mL (≈ 13.5 µM) | 2.7 µg/mL (≈ 7.31 µM) | 5.2 µM | 11.4 µg/mL (≈ 30.9 µM)
12 | Cc1ccc(C(=O)OCCOC2=C(c3ccccc3)C(=O)OC2)cc1 | 18.3 µg/mL (≈ 54.1 µM) | > 100 µg/mL | 23.4 µg/mL (≈ 69.2 µM) | 17.8 µM | 37.7 µg/mL (≈ 111 µM)
13 | O=C1OCC(OCCOC(=O)c2ccc(F)cc2)=C1c1ccccc1 | 8.2 µg/mL (≈ 24 µM) | > 100 µg/mL | 18.1 µg/mL (≈ 52.9 µM) | 7.5 µM | 13.8 µg/mL (≈ 40.3 µM)
14 | O=C1OCC(OCCOC(=O)c2ccc(Cl)cc2)=C1c1ccccc1 | 17.2 µg/mL (≈ 47.9 µM) | > 100 µg/mL | 78.4 µg/mL (≈ 219 µM) | 8.8 µM | 14.5 µg/mL (≈ 40.4 µM)
15 | O=C1OCC(OCCOC(=O)c2ccc(O)cc2)=C1c1ccccc1 | 23.3 µg/mL (≈ 68.5 µM) | 19.5 µg/mL (≈ 57.3 µM) | 23 µg/mL (≈ 67.6 µM) | 11.2 µM | 21.3 µg/mL (≈ 62.6 µM)
16 | O=C1OCC(OCCOC(=O)c2ccc(Cl)cc2Cl)=C1c1ccccc1 | 18.2 µg/mL (≈ 46.3 µM) | 12.8 µg/mL (≈ 32.6 µM) | 22.9 µg/mL (≈ 58.2 µM) | 16.5 µM | 21.3 µg/mL (≈ 54.2 µM)
17 | O=C1OCC(OCCOC(=O)c2cc(Cl)ccc2Cl)=C1c1ccccc1 | 24.8 µg/mL (≈ 63.1 µM) | 13.9 µg/mL (≈ 35.3 µM) | > 100 µg/mL | 5.2 µM | 2.9 µg/mL (≈ 7.37 µM)
18 | O=C1OCC(OCCOC(=O)c2ccc(Cl)c(Cl)c2)=C1c1ccccc1 | 19.9 µg/mL (≈ 50.6 µM) | 2.9 µg/mL (≈ 7.37 µM) | 95.4 µg/mL (≈ 243 µM) | 33.4 µM | 22.7 µg/mL (≈ 57.7 µM)

Row | SMILES | MIC50 (Staphylococcus aureus) | MIC50 (Escherichia coli) | MIC50 (Candida albicans) | IC50 [1] | MIC50 (Pseudomonas aeruginosa)
19 | O=C1OCC(OCCOC(=O)c2ccc(O)cc2O)=C1c1ccccc1 | 15.3 µg/mL (≈ 42.9 µM) | > 100 µg/mL | > 100 µg/mL | 50.2 µM | 36.7 µg/mL (≈ 103 µM)
20 | O=C1OCC(OCCOC(=O)c2ccc(O)c(O)c2)=C1c1ccccc1 | 19.9 µg/mL (≈ 55.8 µM) | > 100 µg/mL | > 100 µg/mL | 75.3 µM | > 100 µg/mL
21 | O=C1OCC(OCCOC(=O)c2cc(O)cc(O)c2)=C1c1ccccc1 | 2.2 µg/mL (≈ 6.17 µM) | > 100 µg/mL | > 100 µg/mL | 6.7 µM | 14.4 µg/mL (≈ 40.4 µM)
22 | O=C(Cc1cccc(Cl)c1)OCCOC1=C(c2ccccc2)C(=O)OC1 | > 100 µg/mL | > 100 µg/mL | > 100 µg/mL | > 100 µM | 83.1 µg/mL (≈ 223 µM)
23 | O=C(Cc1ccc(F)cc1)OCCOC1=C(c2ccccc2)C(=O)OC1 | 16.5 µg/mL (≈ 46.3 µM) | > 100 µg/mL | > 100 µg/mL | 93.6 µM | > 100 µg/mL
24 | O=C(Cc1ccc(Br)cc1)OCCOC1=C(c2ccccc2)C(=O)OC1 | 15.4 µg/mL (≈ 36.9 µM) | 78.7 µg/mL (≈ 189 µM) | > 100 µg/mL | 48.1 µM | 22 µg/mL (≈ 52.7 µM)
25 | O=C(Cc1ccc(O)cc1)OCCOC1=C(c2ccccc2)C(=O)OC1 | 22.5 µg/mL (≈ 63.5 µM) | 53.6 µg/mL (≈ 151 µM) | > 100 µg/mL | > 100 µM | 68.1 µg/mL (≈ 192 µM)
26 | COc1ccc(CC(=O)OCCOC2=C(c3ccccc3)C(=O)OC2)cc1OC | > 100 µg/mL | > 100 µg/mL | 92.3 µg/mL (≈ 232 µM) | 83.8 µM | > 100 µg/mL
27 | O=C(Cc1cccc(Cl)c1)OCCOC1=C(c2ccc(Cl)cc2)C(=O)OC1 | 5.2 µg/mL (≈ 12.8 µM) | 7.6 µg/mL (≈ 18.7 µM) | 2.5 µg/mL (≈ 6.14 µM) | 1.1 µM | 2.5 µg/mL (≈ 6.14 µM)
28 | O=C(Cc1cccc(Br)c1)OCCOC1=C(c2ccc(Cl)cc2)C(=O)OC1 | 13.6 µg/mL (≈ 30.1 µM) | 16.6 µg/mL (≈ 36.8 µM) | 4.2 µg/mL (≈ 9.3 µM) | 3.5 µM | 4.6 µg/mL (≈ 10.2 µM)
29 | O=C(Cc1ccc(O)cc1)OCCOC1=C(c2ccc(Cl)cc2)C(=O)OC1 | 27.4 µg/mL (≈ 70.5 µM) | > 100 µg/mL | > 100 µg/mL | 7.9 µM | 15.5 µg/mL (≈ 39.9 µM)
30 | O=C(Cc1ccc(F)cc1)OCCOC1=C(c2ccc(Cl)cc2)C(=O)OC1 | 14.9 µg/mL (≈ 38.1 µM) | > 100 µg/mL | 15.6 µg/mL (≈ 39.9 µM) | 5.7 µM | 13.2 µg/mL (≈ 33.8 µM)
31 | O=C(Cc1ccc(Cl)cc1)OCCOC1=C(c2ccc(Cl)cc2)C(=O)OC1 | 13.3 µg/mL (≈ 32.7 µM) | 45.6 µg/mL (≈ 112 µM) | > 100 µg/mL | 9.3 µM | 17.7 µg/mL (≈ 43.5 µM)
32 | O=C(Cc1ccc(Br)cc1)OCCOC1=C(c2ccc(Cl)cc2)C(=O)OC1 | 13 µg/mL (≈ 28.8 µM) | 14.3 µg/mL (≈ 31.7 µM) | 13.1 µg/mL (≈ 29 µM) | 16.7 µM | 20.6 µg/mL (≈ 45.6 µM)
33 | O=C1OCC(OCCOC(=O)c2cccc(Cl)c2)=C1c1ccc(Cl)cc1 | 2 µg/mL (≈ 5.09 µM) | 4.3 µg/mL (≈ 10.9 µM) | 1.2 µg/mL (≈ 3.05 µM) | 0.9 µM | 1.5 µg/mL (≈ 3.81 µM)
34 | NC[C@H]1O[C@H](O[C@H]2[C@H](O)[C@@H](O[C@H]3O[C@H](CO)[C@@H](O)[C@H](N)[C@H]3O)[C@H](N)C[C@@H]2N)[C@H](O)[C@@H](O)[C@@H]1O [KANAMYCIN] | 1.5 µg/mL (≈ 3.1 µM) | 3.5 µg/mL (≈ 7.22 µM) | – | – | –
35 | CC(=O)N1CCN(c2ccc(OCC3COC(Cn4ccnc4)(c4ccc(Cl)cc4Cl)O3)cc2)CC1 (centres undefined) [KETOCONAZOLE] | – | – | 3.8 µg/mL (≈ 7.15 µM) | – | –
36 | CCn1cc(C(=O)O)c(=O)c2cc(F)c(N3CCNCC3)cc21 [NORFLOXACIN] | – | – | – | – | 2.1 µg/mL (≈ 6.58 µM)
